According to ChEMBL document CHEMBL4765373, “Design, synthesis and biological evaluation of rasagiline-clorgyline hybrids as novel dual inhibitors of monoamine oxidase-B and amyloid-β aggregation against Alzheimer's disease” (Eur J Med Chem, 2020):
Active and inactive are the calls of the source. No cut-off for these calls is given here.

Columns and labels:
in vitro = conditions: PAMPA, pH 7.4
MAO-A = molecular target: T1, MAO-A (Homo sapiens, UniProt P21397); assay: Inhibition of recombinant human MAOA expressed in baculovirus infected BTI insect cells at 100 uM using p-tyramine as substrate measured after 15 mins by Amplex red reagent based fluorescence assay relative to control; conditions: probe p-tyramine
T1 sequence (P21397 whole entry): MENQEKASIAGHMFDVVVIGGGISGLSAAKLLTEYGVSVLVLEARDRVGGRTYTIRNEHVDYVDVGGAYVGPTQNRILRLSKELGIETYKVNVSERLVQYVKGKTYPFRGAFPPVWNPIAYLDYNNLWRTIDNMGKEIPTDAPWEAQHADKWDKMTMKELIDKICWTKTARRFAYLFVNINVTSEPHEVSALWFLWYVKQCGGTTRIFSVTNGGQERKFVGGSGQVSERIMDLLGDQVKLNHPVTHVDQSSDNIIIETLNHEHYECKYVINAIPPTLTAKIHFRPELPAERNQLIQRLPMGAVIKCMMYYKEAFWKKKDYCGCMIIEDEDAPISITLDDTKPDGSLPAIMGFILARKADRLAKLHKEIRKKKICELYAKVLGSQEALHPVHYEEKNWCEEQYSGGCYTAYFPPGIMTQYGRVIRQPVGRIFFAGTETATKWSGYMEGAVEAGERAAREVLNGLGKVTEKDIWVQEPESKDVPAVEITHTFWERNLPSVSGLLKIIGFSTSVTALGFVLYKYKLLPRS
In short: (§1)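 Recombinant human MAO-A or MAO-B with p-tyramine substrate; H2O2 production detected by Amplex Red. Compounds diluted in DMSO/PBS (final DMSO <0.1%) and incubated with enzyme and substrate 15 min at 37 °C in the dark. Fluorescence read at ex/em 545/590 nm; mean ± SD of three independent experiments.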

[1] = molecular target: T2, Amine oxidase [flavin-containing] B (Homo sapiens, UniProt P27338); assay: biochemical; assay type: cell-based, BTI
T2 sequence (P27338 whole entry): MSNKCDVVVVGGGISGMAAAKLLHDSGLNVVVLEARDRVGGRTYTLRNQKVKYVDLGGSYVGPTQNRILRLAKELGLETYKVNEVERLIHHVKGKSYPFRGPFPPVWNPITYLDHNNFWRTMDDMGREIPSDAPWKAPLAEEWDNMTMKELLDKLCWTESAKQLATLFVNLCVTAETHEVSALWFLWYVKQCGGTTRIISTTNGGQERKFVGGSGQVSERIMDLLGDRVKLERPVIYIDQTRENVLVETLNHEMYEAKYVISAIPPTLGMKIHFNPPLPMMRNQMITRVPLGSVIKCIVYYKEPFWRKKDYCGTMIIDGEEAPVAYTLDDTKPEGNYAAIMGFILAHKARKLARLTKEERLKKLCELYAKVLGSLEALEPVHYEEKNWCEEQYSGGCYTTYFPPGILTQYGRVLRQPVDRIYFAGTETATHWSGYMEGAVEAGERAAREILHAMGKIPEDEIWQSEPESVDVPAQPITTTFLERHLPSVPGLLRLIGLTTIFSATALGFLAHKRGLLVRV

Homo sapiens [2] = species on record: Homo sapiens; assay: Selectivity index, ratio of IC50 for recombinant human MAOA expressed in baculovirus infected BTI insect cells to IC50 for recombinant human MAOB expressed in baculovirus infected BTI insect cells
In short: as §1

Homo sapiens [3] = species on record: Homo sapiens; assay: Inhibition of self-induced amyloid beta (1 to 42) (unknown origin) peptide aggregation at 25 uM measured after 48 hrs by thioflavin-T fluorescence assay relative to control
[4] = molecular target: T2, Amine oxidase [flavin-containing] B; assay: Competitive inhibition of recombinant human MAOB expressed in baculovirus infected BTI insect cells at 2.5 to 10 nM using varying levels of p-tyramine as substrate by Lineweaver-Burk plot analysis; conditions: dose 2.5-10 nM
In short: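 Recombinant hMAO-B initial rates measured with and without inhibitor at 2.5, 5 and 10 nM. p-Tyramine substrate at 0.05, 0.1, 0.5, 1.0, 1.5 and 3.0 mM. H2O2 production read by Amplex Red fluorescence. Mechanism taken from overlaid Lineweaver–Burk reciprocal plots.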

Homo sapiens [5] = species on record: Homo sapiens; assay: Inhibition of self-induced amyloid beta (1 to 42) (unknown origin) peptide aggregation assessed as reduction in number of amyloid beta aggregates by TEM analysis
SH-SY5Y [6] = assay: Cytotoxicity against human SH-SY5Y cells assessed as reduction in cell viability at 25 uM after 24 hrs by MTT assay; assay type: cell-based
In short: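 SH-SY5Y cells grown in DMEM with FBS, penicillin/streptomycin, 5% CO2, 37 °C. Seeded at 10,000 cells/well and exposed to compound (6.25–100 µM) for 24 h at 37 °C. MTT added for 4 h, formazan dissolved in DMSO, absorbance read at 570 nm (reference 630 nm). Mean ± SD of three independent experiments.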

SH-SY5Y [7] = assay: Neuroprotective activity against 6-OHDA-induced cell death in human SH-SY5Y cells assessed as increase in cell survival at 1.563 to 25 uM incubated for 24 hrs by MTT assay; assay type: functional, cell-based; conditions: dose 1.563-25 µM
In short: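 SH-SY5Y cells co-incubated with 200 µM 6-OHDA and compound at 1.563, 3.125, 6.25, 12.5 or 25 µM for 24 h. Viability read by MTT assay against a 6-OHDA-only group. Means ± SEM of three independent experiments.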

[8] = Half life in Sprague-Dawley rat at 3 mg/kg, iv by LC-MS/MS analysis; assay type: ADME, organism-based; conditions: in vivo
In short: (§2)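 Male SD rats (n=3, 220 ± 20 g) dosed 3 mg/kg i.v. or 10 mg/kg by oral gavage. Plasma proteins precipitated with two volumes of 0.5% formic acid/acetonitrile; supernatant quantified by LC-MS/MS.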

[9] = Cmax in Sprague-Dawley rat at 3 mg/kg, iv by LC-MS/MS analysis; assay type: ADME, organism-based; design: route intravenous, dose 3 mg/kg; conditions: in vivo
In short: as §2

[10] = AUC (0 to infinity) in Sprague-Dawley rat at 3 mg/kg, iv by LC-MS/MS analysis; assay type: ADME, organism-based; design: time infinity, route intravenous, dose 3 mg/kg; conditions: in vivo
In short: as §2

[11] = Clearance in Sprague-Dawley rat at 3 mg/kg, iv by LC-MS/MS analysis; assay type: ADME, organism-based; conditions: in vivo
In short: as §2

[12] = Half life in Sprague-Dawley rat at 10 mg/kg, po administered via gavage by LC-MS/MS analysis; assay type: ADME, organism-based; conditions: in vivo
In short: as §2

[13] = Tmax in Sprague-Dawley rat at 10 mg/kg, po administered via gavage by LC-MS/MS analysis; assay type: ADME, organism-based; conditions: in vivo
In short: as §2

[14] = Cmax in Sprague-Dawley rat at 10 mg/kg, po administered via gavage by LC-MS/MS analysis; assay type: ADME, organism-based; design: route oral, dose 10 mg/kg; conditions: in vivo
In short: as §2

[15] = AUC (0 to infinity) in Sprague-Dawley rat at 10 mg/kg, po administered via gavage by LC-MS/MS analysis; assay type: ADME, organism-based; design: route oral, time infinity, dose 10 mg/kg; conditions: in vivo
In short: as §2

[16] = Oral bioavailability in Sprague-Dawley rat at 10 mg/kg administered via gavage by LC-MS/MS analysis; assay type: ADME, organism-based; conditions: in vivo
In short: as §2

[17] = molecular target: T2, Amine oxidase [flavin-containing] B; assay: Inhibition of recombinant human MAOB expressed in baculovirus infected BTI insect cells at 100 uM using p-tyramine as substrate measured after 15 mins by Amplex red reagent based fluorescence assay relative to control; conditions: 0.25 h
In short: as §1

SMILES	Papp at 16 h (in vitro) [×10⁻⁶ cm/s]	inhibition at 0.25 h, 100 µM (MAO-A) [%]	IC50 [1] [nM]	inhibition (Homo sapiens [3]) [%]	Ratio IC50 (Homo sapiens [2])	other results
C[C@]12CC[C@@H]3c4ccc(O)cc4CC[C@H]3[C@@H]1CC[C@@H]2O [ESTRADIOL]	12.4	–	–	–	–	–
C#CCN(C)CCCCOc1ccc(C(C)=O)cc1OC	12.5	21.1	1150	21.8	> 87	–
C#CCN(C)CCCCCCOc1ccc(C=O)c(OC)c1	11.2	37.4	552	0.99	> 181	–
C#CCN(C)CCCCOc1ccc2c(c1)CCC2=O	9.61	7.93	366	31.3	> 273	–
C#CCN(C)CCCCCCCCOc1ccc2c(c1)OCCC2=O	8.91	28.6	422	0.34	> 237	–
CN(C)CCCN1c2ccccc2Sc2ccc(Cl)cc21 [CHLORPROMAZINE]	7.12	–	–	–	–	–
COc1cc(/C=C/C(=O)CC(=O)/C=C/c2ccc(O)c(OC)c2)ccc1O	–	–	–	46.1	–	inhibition (Homo sapiens [5]): Active
C#CCN(C)CCCCCOc1ccc(C=O)c(OC)c1	14	27.1	5730	0.82	> 17	–
C#CCN(C)CCCCCOc1ccc(C(C)=O)cc1OC	12.9	39.5	6520	5.74	> 15	–
C#CCN(C)CCCCOc1ccc(C=O)c(OC)c1	13.1	29.4	–	0.86	–	inhibition at 100 µM [17]: 41.2%
C#CCN(C)CCCCCCOc1ccc2c(c1)CCCC2=O	8.58	25	133	18.1	> 751	–
C#CCN[C@@H]1CCc2ccccc21 [RASAGILINE]	–	47.9	–	–	–	Activity (SH-SY5Y [7]): Active
C#CCN(C)CCCOc1ccc2c(c1)OCCC2=O	9.21	32.1	11400	7.77	> 9	–

Continued by falling IC50 [1], values first:

Papp at 16 h (in vitro) [×10⁻⁶ cm/s]	inhibition at 0.25 h, 100 µM (MAO-A) [%]	IC50 [1] [nM]	inhibition (Homo sapiens [3]) [%]	SMILES	Ratio IC50 (Homo sapiens [2])	other results
12.8	4.42	129	0.68	C#CCN(C)CCCCCCOc1ccc2c(c1)CCC2=O	> 777	–
8.54	34.1	117	0.66	C#CCN(C)CCCCCCOc1ccc2c(c1)OCCC2=O	> 855	–
10.5	32.3	101	22.2	C#CCN(C)CCCCCOc1cccc(OC)c1	> 991	–
10.9	31	94.8	11.4	C#CCN(C)CCCCCOc1ccc2c(c1)CCC2=O	> 1060	–
8.7	30.9	72.5	13.4	C#CCN(C)CCCCOc1ccc2c(c1)CCCC2=O	> 1380	–
13.7	22.8	58.9	43.9	C#CCN(C)CCCCOc1ccc2c(c1)OCCC2=O	> 1700	–
10.6	28.6	56.5	6.18	C#CCN(C)CCCCOc1ccc(C(C)=O)cc1	> 1770	–
8.3	11.7	51.9	9.76	C#CCN(C)CCCCCCOc1ccc2c(c1)OCC2=O	> 1930	–
10.6	26.1	46.3	10.3	C#CCN(C)CCCCCOc1ccc2c(c1)CCCC2=O	> 2160	–
8.69	37.3	20.4	12.7	C#CCN(C)CCCCCCOc1ccc(C(C)=O)cc1	> 4900	–
10.2	6.04	4	40.8	C#CCN(C)CCCCCOc1ccc2c(c1)OCCC2=O	> 2.5 10^4No_unit	inhibition (INH) [4]: Active; inhibition (Homo sapiens [5]): Active; Activity (SH-SY5Y [6]): Non-Toxic; Activity (SH-SY5Y [7]): Active; half-life [8]: 1.02 h; Cmax [9]: 639 ng/mL; AUC [10]: 247.74 ng·h/mL; CL [11]: 55.5 mL/min/kg; half-life [12]: 1.33 h; Tmax [13]: 0.3 h; Cmax [14]: 142 ng/mL; AUC(0-inf) [15]: 268 ng·h/mL; bioavailability [16]: 36.1%
